Assay results reported in ChEMBL document CHEMBL5344428, “Discovery, Crystallographic Studies, and Mechanistic Investigations of Novel Phenylalanine Derivatives Bearing a Quinazolin-4-one Scaffold as Potent HIV Capsid Modulators” (J Med Chem, 2023).

Legend:
[1] = Selectivity ratio of EC50 for antiviral activity against HIV1 IIIB infected in human MT4 cells to EC50 for antiviral activity against HIV2 ROD infected in human MT4 cells; format: toxicity, cell-based
Method in brief: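 Ratio is EC50 against HIV-1 IIIB divided by EC50 against HIV-2 ROD. Both EC50 values come from MTT-read protection of infected MT-4 cells.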

[2] = Selectivity index, ratio of CC50 for cytotoxicity against human MT4 cells to EC50 for antiviral activity against HIV2 ROD infected in human MT4 cells; format: toxicity, cell-based; details: read-out: Ratio CC50/EC50
Method in brief: (§1)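 SI is CC50 divided by EC50. CC50 comes from MTT viability of uninfected MT-4 cells. EC50 comes from MTT-read protection of MT-4 cells infected with HIV-1 IIIB or HIV-2 ROD. Each value was run in at least triplicate.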

[3] = Selectivity index, ratio of CC50 for cytotoxicity against human MT4 cells to EC50 for antiviral activity against HIV1 IIIB infected in human MT4 cells; format: toxicity, cell-based; details: read-out: Ratio CC50/EC50; method in brief: as §1
[4] = Cytotoxicity against human MT4 cells assessed as reduction in cell viability incubated for 5 days by MTT assay; format: toxicity, cell-based; details: MT4 cells, time 5 day
Method in brief: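 Uninfected MT-4 cells were exposed to compound, and viability was read by the MTT method. […] Each value was run in at least triplicate and averaged from at least three independent experiments.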

[5] = tested on: Human immunodeficiency virus 1; assay: Antiviral activity against HIV1 IIIB infected in human MT4 cells assessed as reduction in virus induced cytopathic effect measured after 5 days by MTT assay; format: functional, organism-based; details: Human immunodeficiency virus 1, IIIB, MT4, 120 h
Method in brief: (§2)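 MT-4 cells were infected with HIV-1 IIIB or HIV-2 ROD, and cell viability was read by MTT. […] Each value was run in at least triplicate and averaged from at least three independent experiments.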

[6] = tested on: Human immunodeficiency virus 2; assay: Antiviral activity against HIV2 ROD infected in human MT4 cells assessed as reduction in virus induced cytopathic effect measured after 5 days by MTT assay; format: functional, organism-based; details: Human immunodeficiency virus 2, ROD, MT4, 120 h; method in brief: as §2

## COc1ccc(-n2c(SCC(N)=O)nnc2[C@H](Cc2ccccc2)NC(=O)Cc2c(C)[nH]c3ccccc23)cc1
[1]
  Ratio EC50: 0.24
[2]
  selectivity ratio: 32
[3]
  selectivity ratio: 135
[4]
  CC50 at 120 h: 118 µM
[5]
  EC50: 0.88 µM
[6]
  EC50: 3.74 µM

## C#CCSc1nnc([C@H](Cc2ccccc2)NC(=O)Cc2c(C)[nH]c3ccccc23)n1-c1ccc(OC)cc1
[1]
  Ratio EC50: 0.52
[2]
  selectivity ratio: 6
[3]
  selectivity ratio: 12
[4]
  CC50 at 120 h: 24.7 µM
[5]
  EC50: 2.05 µM
[6]
  EC50: 3.94 µM

## COC(=O)c1ccc(C(=O)Nc2ccn(CC(=O)N[C@@H](Cc3ccccc3)C(=O)N(C)c3ccc(OC)cc3)c(=O)c2)cc1
[1]
  Ratio EC50: 1.25
[2]
  selectivity ratio: 6.31
[3]
  selectivity ratio: 5.04
[4]
  CC50 at 120 h: 96.2 µM
[5]
  EC50: 19.1 µM
[6]
  EC50: 15.2 µM

## COc1ccc(N(C)C(=O)[C@H](Cc2cc(F)cc(F)c2)NC(=O)Cn2ccc(N)cc2=O)cc1
[1]
  Ratio EC50: 0.34
[2]
  selectivity ratio: > 17.1
[3]
  selectivity ratio: > 49.6
[4]
  CC50 at 120 h: > 266 µM
[5]
  EC50: 5.36 µM
[6]
  EC50: 15.6 µM

## COc1ccc(-n2c(SCc3cncs3)nnc2[C@H](Cc2ccccc2)NC(=O)Cc2c(C)[nH]c3ccccc23)cc1
[1]
  Ratio EC50: 0.23
[2]
  selectivity ratio: 9
[3]
  selectivity ratio: 38
[4]
  CC50 at 120 h: 33.9 µM
[5]
  EC50: 0.9 µM
[6]
  EC50: 3.98 µM

## COc1ccc(-n2c([C@H](Cc3ccccc3)NC(=O)CN3CCN(S(=O)(=O)c4ccc(N)cc4)CC3)nc3ccccc3c2=O)cc1
[1]
  Ratio EC50: 4.27
[2]
  selectivity ratio: > 1250
[3]
  selectivity ratio: > 291
[4]
  CC50 at 120 h: > 187 µM
[5]
  EC50: 0.64 µM
[6]
  EC50: 0.15 µM

## COC(=O)C(C)(C)Sc1nnc([C@H](Cc2ccccc2)NC(=O)Cc2c(C)[nH]c3ccccc23)n1-c1ccc(OC)cc1
[1]
  Ratio EC50: 0.13
[3]
  selectivity ratio: 8
[4]
  CC50 at 120 h: 22.6 µM
[5]
  EC50: 2.88 µM
[6]
  EC50: > 22.6 µM

## COc1ccc(N(C)C(=O)[C@H](Cc2ccccc2)NC(=O)CN2CCN(C(=O)Cc3c[nH]c4ccc(Br)cc34)CC2=O)cc1
[2]
  selectivity ratio: < 1
[3]
  selectivity ratio: < 1
[4]
  CC50 at 120 h: 16.4 µM
[5]
  EC50: > 16.4 µM
[6]
  EC50: > 16.4 µM

## COc1ccc(N(C)C(=O)[C@H](Cc2ccccc2)NC(=O)Cn2ccc(NC(=O)c3ccccc3F)cc2=O)cc1
[1]
  Ratio EC50: 2.26
[2]
  selectivity ratio: 10.3
[3]
  selectivity ratio: 4.55
[4]
  CC50 at 120 h: 81.4 µM
[5]
  EC50: 17.9 µM
[6]
  EC50: 7.92 µM

## COc1ccc(-n2c(SCCC(F)(F)F)nnc2[C@H](Cc2ccccc2)NC(=O)Cc2c(C)[nH]c3ccccc23)cc1
[1]
  Ratio EC50: < 0.09
[3]
  selectivity ratio: 11
[4]
  CC50 at 120 h: 30.8 µM
[5]
  EC50: 2.87 µM
[6]
  EC50: > 30.8 µM

## COc1ccc(N(C)C(=O)[C@H](Cc2cc(F)cc(F)c2)NC(=O)CN2CCN(C(=O)Cc3c[nH]c4ccc(OC)cc34)CC2=O)cc1
[2]
  selectivity ratio: < 1
[3]
  selectivity ratio: < 1
[4]
  CC50 at 120 h: 15.9 µM
[5]
  EC50: > 15.9 µM
[6]
  EC50: > 15.9 µM

## COc1ccc(C(=O)Nc2ccn(CC(=O)N[C@@H](Cc3ccccc3)C(=O)N(C)c3ccc(OC)cc3)c(=O)c2)cc1
[1]
  Ratio EC50: 2.78
[2]
  selectivity ratio: 4.98
[3]
  selectivity ratio: 1.79
[4]
  CC50 at 120 h: 53.1 µM
[5]
  EC50: 29.6 µM
[6]
  EC50: 10.7 µM

## COc1ccc(N(C)C(=O)[C@H](Cc2cc(F)cc(F)c2)NC(=O)CN(Cc2ccc(C#N)cc2)C(=O)Cc2c[nH]c3ccc(F)cc23)cc1
[1]
  Ratio EC50: 2.97
[2]
  selectivity ratio: 26
[3]
  selectivity ratio: 9
[4]
  CC50 at 120 h: 148 µM
[5]
  EC50: 17.2 µM
[6]
  EC50: 5.81 µM

## COc1ccc(-n2c(SCc3cccnc3)nnc2[C@H](Cc2ccccc2)NC(=O)Cc2c(C)[nH]c3ccccc23)cc1
[1]
  Ratio EC50: < 0.38
[3]
  selectivity ratio: 8
[4]
  CC50 at 120 h: 24 µM
[5]
  EC50: 2.99 µM
[6]
  EC50: > 7.81 µM

## COc1ccc(N(C)C(=O)[C@H](Cc2ccccc2)NC(=O)CN2CCN(C(=O)Cc3c[nH]c4ccccc34)CC2=O)cc1
[1]
  Ratio EC50: 3.06
[2]
  selectivity ratio: 23
[3]
  selectivity ratio: 7.51
[4]
  CC50 at 120 h: 112 µM
[5]
  EC50: 15 µM
[6]
  EC50: 4.89 µM

## COc1ccc(N(C)C(=O)[C@H](Cc2ccccc2)NC(=O)Cn2ccc(NC(=O)c3ccc(C#N)cc3)cc2=O)cc1
[1]
  Ratio EC50: 0.94
[2]
  selectivity ratio: 7.69
[3]
  selectivity ratio: 8.18
[4]
  CC50 at 120 h: 137 µM
[5]
  EC50: 16.8 µM
[6]
  EC50: 17.8 µM

## COc1ccc(N(C)C(=O)[C@H](Cc2cc(F)cc(F)c2)NC(=O)CN2CCN(C(=O)Cc3c[nH]c4ccc(F)cc34)CC2=O)cc1
[1]
  Ratio EC50: 1.16
[2]
  selectivity ratio: 3.23
[3]
  selectivity ratio: 2.78
[4]
  CC50 at 120 h: 16.4 µM
[5]
  EC50: 5.89 µM
[6]
  EC50: 5.07 µM
